The source made the active and inactive calls. The calls are words filed in the database; no cut-off is given here.
Assays:
[1] = species on record: Rattus norvegicus; experiment: animal or person; assay type: functional; details: Uterus, 72 h, route oral
[2] = system: Rattus norvegicus; experiment: Uterotropic activity in rat assessed as stimulation of estrone-induced uterine weight at 1 mg/kg, po QD after 3 days; assay type: functional; details: Uterus, 72 h
[3] = target: Estrogen receptor beta (Homo sapiens, UniProt Q92731); experiment: Inhibition of fluormone ES2 binding to estrogen receptor beta after 1 hr by fluorescence polarization assay
[4] = target: T1, Estrogen receptor (Homo sapiens, UniProt P03372); experiment: Displacement of radiolabeled estrogen from estrogen receptor alpha by scintillation counting
T1 sequence (P03372 whole entry): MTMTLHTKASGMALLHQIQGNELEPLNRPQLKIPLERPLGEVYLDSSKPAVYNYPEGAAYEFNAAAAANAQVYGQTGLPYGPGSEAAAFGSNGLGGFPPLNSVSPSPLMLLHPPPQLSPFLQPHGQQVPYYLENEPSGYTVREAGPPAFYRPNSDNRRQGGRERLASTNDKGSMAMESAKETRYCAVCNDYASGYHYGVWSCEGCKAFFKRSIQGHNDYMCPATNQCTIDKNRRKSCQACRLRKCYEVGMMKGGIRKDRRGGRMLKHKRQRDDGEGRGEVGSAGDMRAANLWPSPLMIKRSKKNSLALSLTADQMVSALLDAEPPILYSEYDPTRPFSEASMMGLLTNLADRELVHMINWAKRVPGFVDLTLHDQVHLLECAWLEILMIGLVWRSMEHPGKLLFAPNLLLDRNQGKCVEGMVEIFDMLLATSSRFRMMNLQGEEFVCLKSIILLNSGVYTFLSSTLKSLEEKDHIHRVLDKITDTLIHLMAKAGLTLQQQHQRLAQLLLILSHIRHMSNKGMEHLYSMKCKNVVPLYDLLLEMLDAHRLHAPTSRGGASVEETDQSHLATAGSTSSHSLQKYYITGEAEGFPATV

[5] = target: T1, Estrogen receptor; experiment: Antagonist activity at estrogen receptor in human Ishikawa cells assessed as 17-beta-estradiol-induced alkaline phosphatase activity after 3 days by chemiluminescence assay; assay type: functional, cell-based
[6] = AUC in rat at 10 mg/kg, po administered as single dose by LC-MS/MS analysis; assay type: ADME, organism-based; parameters: dose 10 mg/kg, route oral; details: plasma
In short: (§1)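 Single-dose rat pharmacokinetics. IV dosing at 1-3 mg/kg as a solution in 10% β-cyclodextrin; oral gavage at 10 mg/kg as a uniform suspension in 0.5% methylcellulose. Blood (0.5 mL) collected into heparinized tubes by orbital sinus puncture after dosing. Plasma extracted into acetonitrile with an internal standard and analysed by LC-MS-MS against standards to obtain PK parameters.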

[7] = Half life in rat at 10 mg/kg, po administered as single dose by LC-MS/MS analysis; assay type: ADME, organism-based; parameters: dose 10 mg/kg, route oral; details: in vivo
In short: as §1

[8] = Oral bioavailability in rat at 10 mg/kg administered as single dose by LC-MS/MS analysis; assay type: ADME, organism-based; details: in vivo
In short: as §1

[9] = Cmax in rats after 10 mg/kg oral dose; assay type: ADME, organism-based; parameters: dose 10 mg/kg, route oral; details: rat, in vivo
In short: as §1

[10] = Tmax in rat at 10 mg/kg, po administered as single dose by LC-MS/MS analysis; assay type: ADME, organism-based; parameters: dose 10 mg/kg, route oral; details: in vivo
In short: as §1

[11] = system: Rattus norvegicus; experiment: Increase in vaginal fluidity in ovariectomized rat at 0.1 mg/kg, po administered daily measured after 6 weeks by cytology analysis; assay type: functional, organism-based; parameters: dose 0.1 mg/kg
In short: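 Ovariectomized adult female rats dosed daily by oral gavage (0.5% Methocel suspension) for 2 or 6 weeks from 24 h after surgery. Vaginal fluid collected with a cotton swab and its absolute weight determined per animal.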

[12] = system: Rattus norvegicus; experiment: Decrease in bone resorption in ovariectomized rat assessed as decrease in urine deoxypyridinoline level at 0.1 mg/kg, po administered daily measured after 6 weeks; assay type: functional, organism-based; parameters: dose 0.1 mg/kg
In short: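 Adult (>6 months) female rats, housed singly on a casein-based diet, ovariectomized under sterile conditions and anesthesia; 6-14 per group. From 24 h after surgery, daily oral gavage of an aqueous suspension in 0.5% Methocel for 2 or 6 weeks. […] Urine deoxypyridinoline measured as bone-resorption marker.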

[13] = system: Rattus norvegicus; experiment: Decrease in tail skin temperature rise in morphine-addicted Sprague-Dawley rat hot flush model at 0.3 mg/kg, po administered daily measured for 60 mins after naloxone-induced morphine withdrawal; assay type: functional, organism-based; parameters: dose 0.3 mg/kg
In short: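 Ovariectomized adult female Sprague-Dawley rats (3 months), 8-25 per group; oral gavage starting 6 days post-ovariectomy, sesame oil vehicle, suspension. Morphine given sc at 75 and 150 mg on treatment days 3 and 5. On the last day, under ketamine (80 mg/kg, im), tail thermistor; baseline about 20 min, then naloxone 2.0 mg/kg sc and tail skin temperature recorded 60 min. Multiple comparisons at each time point.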

Estrogen receptor beta, sequence (Q92731 whole entry): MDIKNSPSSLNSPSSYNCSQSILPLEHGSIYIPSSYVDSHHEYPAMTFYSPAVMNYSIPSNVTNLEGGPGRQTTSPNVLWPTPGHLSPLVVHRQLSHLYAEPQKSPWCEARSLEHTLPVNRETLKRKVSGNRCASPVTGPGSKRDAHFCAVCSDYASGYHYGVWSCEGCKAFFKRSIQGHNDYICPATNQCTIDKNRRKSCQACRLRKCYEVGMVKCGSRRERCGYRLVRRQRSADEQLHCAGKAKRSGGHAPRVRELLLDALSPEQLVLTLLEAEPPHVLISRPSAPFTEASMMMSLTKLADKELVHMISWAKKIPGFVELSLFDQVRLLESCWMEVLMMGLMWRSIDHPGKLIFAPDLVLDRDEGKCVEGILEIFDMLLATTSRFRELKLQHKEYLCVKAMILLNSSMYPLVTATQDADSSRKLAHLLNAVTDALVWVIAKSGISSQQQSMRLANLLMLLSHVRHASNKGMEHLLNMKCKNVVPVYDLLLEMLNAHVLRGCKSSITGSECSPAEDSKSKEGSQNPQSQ

Row | SMILES | IC50 [3] | IC50 [4] | IC50 [5] | AUC [6] | half-life [7] | bioavailability [8] | Cmax [9] | Tmax [10] | inhibition in vivo at 1 mg/kg [1] | stimulation at 1 mg/kg [2] | Activity [11] | Activity [12] | Activity [13]
1 | CC/C(=C(\c1ccccc1)c1ccc(OCCN(C)C)cc1)c1ccccc1 [TAMOXIFEN] | – | – | – | – | – | – | – | – | 0% | 109% | – | – | –
2 | CN(C)CCOc1ccc([C@@H]2Oc3cc(O)ccc3C3=C2c2ccc(O)cc2OCC3)cc1 | 12 nM | 11 nM | 405 nM | – | – | – | – | – | 0% | 100% | – | – | –
3 | C#C[C@]1(O)CC[C@H]2[C@@H]3CCc4cc(O)ccc4[C@H]3CC[C@@]21C | – | – | – | – | – | – | – | – | – | – | Active | Active | Active

The next lines start with results.

Row | IC50 [3] | IC50 [4] | IC50 [5] | AUC [6] | half-life [7] | bioavailability [8] | Cmax [9] | Tmax [10] | SMILES | inhibition in vivo at 1 mg/kg [1] | stimulation at 1 mg/kg [2] | Activity [11] | Activity [12] | Activity [13]
4 | 28 nM | 9 nM | 133 nM | – | – | – | – | – | CCN(CC)CCOc1ccc([C@@H]2Oc3ccccc3C3=C2c2ccc(O)cc2OCC3)cc1 | 30% | 100% | – | – | –
5 | 27 nM | 1.2 nM | 87 nM | 1530 ng·h/mL | 5.28 h | 9% | 89 ng/mL | 4.8 h | Oc1ccc2c(c1)O[C@H](c1ccc(OCCN3CCSCC3)cc1)C1=C2CCOc2cc(O)ccc21 | 85% | – | – | – | –
6 | 18.5 nM | 5.6 nM | 35 nM | – | – | – | – | – | CC(C)N(CCOc1ccc([C@@H]2Oc3cc(O)ccc3C3=C2c2ccc(O)cc2OCC3)cc1)C(C)C | 30% | 80% | – | – | –
